Among the data in ChEMBL document CHEMBL4304827, “Design, synthesis and evaluation of structurally diverse chrysin-chromene-spirooxindole hybrids as anticancer agents” (Bioorg Med Chem, 2019) are IC50 values, retold here.

Assay [1] has as its system K562. Nature of the assay: Antiproliferative activity against human K562 cells assessed as reduction in cell proliferation incubated for 48 hrs by MTT assay. The class given is functional, cell-based. As to conditions: K562, 48 h. In short, it runs like this:
(§1)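 Log-phase cells were plated at 5 × 10^3/well in RPMI-1640 with 10% FBS and cultured 24 h. Compounds were added at graded concentrations (DMSO <0.1%) for 48 h. MTT (5 mg/mL) was added for about 4 h, formazan was dissolved in DMSO and A490 was read. IC50 was calculated from ≥3 independent experiments and reported as mean ± SD. Chrysin served as positive control.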

Assay [2] relates to A549. Nature of the assay: Antiproliferative activity against human A549 cells assessed as reduction in cell proliferation incubated for 48 hrs by MTT assay. The class given is functional, cell-based. As to conditions: A549, 48 h. In outline: as §1
Assay [3] concerns NCI-H1299. Nature of the assay: Antiproliferative activity against human H1299 cells assessed as reduction in cell proliferation incubated for 48 hrs by MTT assay. It counts as functional, cell-based. As to conditions: NCI-H1299, 48 h. In outline:
as §1

Assay [4] concerns PC-3. Nature of the assay: Antiproliferative activity against human PC3 cells assessed as reduction in cell proliferation incubated for 48 hrs by MTT assay. It counts as functional, cell-based. The following applies: PC-3, 48 h. In short, it runs like this:
as §1

Assay [5] concerns MRC5. Nature of the assay: Cytotoxicity against human MRC5 cells assessed as reduction in cell proliferation incubated for 48 hrs by MTT assay. The class given is cell-based. The following applies: MRC5, 48 h. In short, it runs like this:
as §1

For the molecule `Cc1cccc2c1N(Cc1ccccc1)C(=O)C21C(C#N)=C(N)Oc2cc3oc(-c4ccccc4)cc(=O)c3c(O)c21` (stereo not given), the IC50 in assay [1], in assay [2], in assay [3] and in assay [4] was above 50 µM in each case.

In the case of `COc1ccc(-c2cc(=O)c3c(O)c4c(cc3o2)OC(N)=C(C#N)C42C(=O)N(C)c3ccc(C)cc32)c(OC)c1` (stereo not given), the IC50 in assay [1] is 12.2 µM; in assay [2], above 50 µM; in assay [3], above 50 µM; in assay [4], above 50 µM.

In the case of `CCN1C(=O)C2(C(C#N)=C(N)Oc3cc4oc(-c5ccccc5)cc(=O)c4c(O)c32)c2cccc(C)c21` (stereo not given), the IC50 in assay [1], in assay [2], in assay [3] and in assay [4] was above 50 µM each time.

As for `Cc1ccc2c(c1)C1(C(=O)N2Cc2ccccc2)C(C#N)=C(N)Oc2cc3oc(-c4ccccc4F)cc(=O)c3c(O)c21` (stereo not given), the IC50 in assay [1], in assay [2], in assay [3] and in assay [4] was above 50 µM each time.

For the molecule `COc1ccc(-c2cc(=O)c3c(O)c4c(cc3o2)OC(N)=C(C#N)C42C(=O)N(Cc3ccccc3)c3ccccc32)c(OC)c1` (stereo not given), the concentration for half-maximal inhibition (IC50) in assay [1], in assay [2], in assay [3] and in assay [4] was above 50 µM each time.

With `Cc1ccc2c(c1)C1(C(=O)N2)C(C#N)=C(N)Oc2cc3oc(-c4ccccc4)cc(=O)c3c(O)c21` (stereo not given), the IC50 in assay [1], in assay [2], in assay [3] and in assay [4] was above 50 µM in each case.

Turning to `N#CC1=C(N)Oc2cc3oc(-c4ccccc4)cc(=O)c3c(O)c2C12C(=O)Nc1ccccc12` (stereo not given), the IC50 in assay [1] was 36.4 µM; in assay [2], 37.6 µM; in assay [3] it was above 50 µM; in assay [4] it was above 50 µM.

For the molecule `N#CC1=C(N)Oc2cc3oc(-c4ccccc4)cc(=O)c3c(O)c2C12C(=O)Nc1cc(Cl)ccc12` (stereo not given), the IC50 in assay [1] worked out at 9.25 µM; in assay [2], 8.47 µM; in assay [3], 16.6 µM; in assay [4], 25.7 µM.

In the case of `CC(C)(C)OC(=O)CN1C(=O)C2(C(C#N)=C(N)Oc3cc4oc(-c5ccccc5)cc(=O)c4c(O)c32)c2ccccc21` (stereo not given), the IC50 in assay [1], in assay [2], in assay [3] and in assay [4] was above 50 µM throughout.

For `COc1ccc2c(c1)C1(C(=O)N2Cc2ccccc2)C(C#N)=C(N)Oc2cc3oc(-c4ccccc4)cc(=O)c3c(O)c21` (stereo not given), the IC50 in assay [1], in assay [2], in assay [3] and in assay [4] was above 50 µM throughout.

For `N#CC1=C(N)Oc2cc3oc(-c4ccccc4)cc(=O)c3c(O)c2C12C(=O)N(Cc1ccccc1)c1ccc(Br)cc12` (stereo not given), the IC50 is 36.4 µM in assay [1], above 50 µM in assay [2], above 50 µM in assay [3] and above 50 µM in assay [4].

As for `Cc1ccc2c(c1)C1(C(=O)N2Cc2ccccc2)C(C#N)=C(N)Oc2cc3oc(-c4ccccc4)cc(=O)c3c(O)c21` (stereo not given), the concentration for half-maximal inhibition (IC50) in assay [1], in assay [2], in assay [3] and in assay [4] was above 50 µM in each case.

In the case of `Cc1ccc2c(c1)C1(C(=O)N2C)C(C#N)=C(N)Oc2cc3oc(-c4ccccc4)cc(=O)c3c(O)c21` (stereo not given), the IC50 was 5.87 µM in assay [1], 7.06 µM in assay [2], 10.2 µM in assay [3] and above 50 µM in assay [4].

With `CCN1C(=O)C2(C(C#N)=C(N)Oc3cc4oc(-c5ccc(OC)cc5OC)cc(=O)c4c(O)c32)c2cc(Br)ccc21` (stereo not given), the IC50 in assay [1] was 16.1 µM; in assay [2] it was above 50 µM; in assay [3], above 50 µM; in assay [4], above 50 µM.

For the molecule `N#CC1=C(N)Oc2cc3oc(-c4ccccc4)cc(=O)c3c(O)c2C12C(=O)N(c1ccccc1)c1ccccc12` (stereo not given), the IC50 in assay [1], in assay [2], in assay [3] and in assay [4] was above 50 µM in each case.

For `N#CC1=C(N)Oc2cc3oc(-c4ccccc4)cc(=O)c3c(O)c2C12C(=O)Nc1c(Cl)cccc12` (stereo not given), the IC50 in assay [1] is 37.5 µM; in assay [2], above 50 µM; in assay [3] it was above 50 µM; in assay [4], above 50 µM.

Consider `N#CC1=C(N)Oc2cc3oc(-c4ccccc4)cc(=O)c3c(O)c2C12C(=O)N(Cc1ccccc1)c1ccc(F)cc12` (stereo not given), for which the IC50 in assay [1], in assay [2], in assay [3] and in assay [4] was above 50 µM in each case.

`O=c1cc(-c2ccccc2)oc2cc(O)cc(O)c12` [CHRYSIN]: the IC50 in assay [1] is above 50 µM; in assay [2], above 50 µM; in assay [5] it was above 100 µM; in assay [3], above 50 µM; in assay [4] it was above 50 µM.

As to `N#CC1=C(N)Oc2cc3oc(-c4ccccc4)cc(=O)c3c(O)c2C12C(=O)N(Cc1ccccc1)c1ccc(Cl)cc12` (stereo not given), the IC50 in assay [1] was 36.3 µM; in assay [2], above 50 µM; in assay [3], above 50 µM; in assay [4], above 50 µM.

Turning to `CCN1C(=O)C2(C(C#N)=C(N)Oc3cc4oc(-c5ccc(OC)cc5OC)cc(=O)c4c(O)c32)c2cc(Cl)ccc21` (stereo not given), the IC50 is 8.45 µM in assay [1], above 50 µM in assay [2], above 50 µM in assay [3] and above 50 µM in assay [4].

Take `N#CC1=C(N)Oc2cc3oc(-c4ccccc4)cc(=O)c3c(O)c2C12C(=O)Nc1cc(Br)ccc12` (stereo not given): the IC50 in assay [1] is 8.7 µM; in assay [2], 9.34 µM; in assay [3], 14.4 µM; in assay [4], 24.8 µM.

As for `CN1C(=O)C2(C(C#N)=C(N)Oc3cc4oc(-c5ccccc5)cc(=O)c4c(O)c32)c2ccccc21` (stereo not given), the IC50 in assay [1], in assay [2], in assay [3] and in assay [4] was above 50 µM throughout.

In the case of `CN1C(=O)C2(C(C#N)=C(N)Oc3cc4oc(-c5ccccc5)cc(=O)c4c(O)c32)c2cc(Cl)ccc21` (stereo not given), the IC50 in assay [1] was 4.34 µM; in assay [2], 4.72 µM; in assay [3], 11.2 µM; in assay [4] it was 21.4 µM.

For the molecule `N#CC1=C(N)Oc2cc3oc(-c4ccccc4)cc(=O)c3c(O)c2C12C(=O)N(Cc1ccccc1)c1c(Cl)cccc12` (stereo not given), the IC50 is 47.8 µM in assay [1], above 50 µM in assay [2], above 50 µM in assay [3] and above 50 µM in assay [4].

Take `CCN1C(=O)C2(C(C#N)=C(N)Oc3cc4oc(-c5ccccc5)cc(=O)c4c(O)c32)c2cc(C)ccc21` (stereo not given): the IC50 in assay [1], in assay [2], in assay [3] and in assay [4] was above 50 µM each time.

In the case of `CN1C(=O)C2(C(C#N)=C(N)Oc3cc4oc(-c5ccccc5)cc(=O)c4c(O)c32)c2cccc(Cl)c21` (stereo not given), the IC50 is 41.4 µM in assay [1], above 50 µM in assay [2], above 50 µM in assay [3] and above 50 µM in assay [4].
